Source: ChEMBL document CHEMBL1121966, “(2R*,3S*)-1-[125I]Iodo-2,3-bis(4-hydroxyphenyl)pentane ([125I]iodonorhexestrol) and (2R*,3S*)-1-[77Br]Bromo-2,3-bis(4-hydroxyphenyl)pentane ([77Br]bromonorhexestrol), two gamma-emitting estrogens that show receptor-mediated uptake by target tissues in vivo” (1982)

Columns and labels:
[1] = species: Rattus norvegicus; test: Percent injected dose per gram lung at 1 hr; type: functional
Method in brief: (§1)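 Immature (25 day) female Sprague-Dawley rats (ca. 50 g) were dosed iv (jugular or tail vein) in ethanol plus 0.9% NaCl/rat serum (1:1). Doses were 2 μCi of [125I]iodonorhexestrol (≤15 pmol/dose), or 2 μCi each of [77Br]bromonorhexestrol (≤1.25 pmol/dose) and 16α-[125I]iodoestradiol (2 pmol/dose). Rats were killed at 1, 3 or 6 h; blood and tissues were weighed and γ-counted. Thyroid weight assumed 0.005 g/100 g body weight. Mean ± SD.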

[2] = Spleen/blood distribution ratio was determined immature female rats at 1 hr; type: functional; method in brief: as §1
[3] = species: Rattus norvegicus; test: Percent injected dose per gram Ovaries at 1 hr; type: functional
Method in brief: (§2)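 Immature (25-day, ca. 50 g) Sprague-Dawley female rats received an iv injection (jugular or tail vein) of HPLC-purified tracer in ethanol plus 0.9% NaCl/rat serum 1:1. Doses were 2 μCi [125I]iodo tracer (≤15 pmol), or 2 μCi [77Br]bromo tracer (≤1.25 pmol) with 2 μCi 16α-[125I]iodoestradiol. Animals were killed at 1 h; blood and tissues were weighed and γ-counted. Blocking: coinjected unlabeled estradiol, 9 μg (iodo) or 18 μg (bromo). Mean ± SD.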

[4] = Liver/blood distribution ratio was determined in immature female rats at 1 hr with unlabeled estradiol; type: functional; method in brief: as §2
[5] = species: Rattus norvegicus; test: Percent injected dose per gram spleen at 6 hr; type: functional; method in brief: as §1
[6] = species: Rattus norvegicus; test: Percent injected dose per gram lung at 3h; type: functional; method in brief: as §1
[7] = Muscle/blood distribution ratio was determined immature female rats at 1 hr with unlabeled estradiol; type: functional; method in brief: as §2
[8] = species: Rattus norvegicus; test: Percent injected dose per gram liver at 6 hr; type: functional; method in brief: as §1
[9] = species: Rattus norvegicus; test: Percent injected dose per gram liver at 3h; type: functional; method in brief: as §1
[10] = Tissue/blood distribution ratio was measured in immature female rats at 1h, unlabeled estradiol (18 microg) coinjected; type: functional
Method in brief: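 Immature female rats given iv [77Br]bromonorhexestrol with 16α-[125I]iodoestradiol (2 μCi each) plus 18 μg unlabeled estradiol coinjected; killed at 1 h. Tissue and blood were weighed and counted, and tissue-to-blood radioactivity ratios were computed; 5 animals, mean ± SD.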

[11] = Esophagus/blood distribution ratio was determined in immature female rats at 1 hr; type: functional; method in brief: as §2
[12] = Muscle/blood distribution ratio was determined in immature female rats at 3h; type: functional
Method in brief: (§3)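 Dual-label study in immature 25-day female Sprague-Dawley rats (ca. 50 g). Each received 2 μCi [77Br]bromo tracer (≤1.25 pmol/dose) and 2 μCi 16α-[125I]iodoestradiol (2 pmol/dose) by tail or jugular vein, in ethanol diluted with saline/rat serum 1:1. Rats were killed at 3 or 6 h; blood and 11 tissues were weighed and counted. Five rats per time point; mean ± SD.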

[13] = species: Rattus norvegicus; test: Percent injected dose per gram lung at 1 hr with unlabeled estradiol; type: functional
Method in brief: (§4)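 Same iv biodistribution in immature female rats, killed at 1 h, with unlabeled estradiol coinjected to block receptor uptake: 9 μg with [125I]iodonorhexestrol (3 rats), 18 μg with the [77Br]bromonorhexestrol/16α-[125I]iodoestradiol pair (5 rats). Tissue and blood radioactivity were counted as % injected dose/g and tissue-to-blood ratio.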

[14] = species: Rattus norvegicus; test: Percent injected dose per gram Muscle at 3h; type: functional; method in brief: as §3
[15] = Liver/blood distribution ratio was determined in immature female rats at 6 hr; type: functional; method in brief: as §3
[16] = species: Rattus norvegicus; test: Percent injected dose per gram Uterus at 3h; type: functional; method in brief: as §3
[17] = Kidney/blood distribution ratio was determined in immature female rats at 3h; type: functional; method in brief: as §3
[18] = species: Rattus norvegicus; test: Percent injected dose per gram esophagus at 1 hr; type: functional; method in brief: as §2
[19] = species: Rattus norvegicus; test: Percent injected dose per gram blood at 1 hr with unlabeled estradiol; type: functional; method in brief: as §2
[20] = species: Rattus norvegicus; test: Percent injected dose per gram lung at 6 hr; type: functional; method in brief: as §1
[21] = Thyroid/blood distribution ratio was determined in immature female rats at 3h; type: functional; method in brief: as §1
[22] = species: Rattus norvegicus; test: Percent injected dose per gram esophagus at 3h; type: functional; method in brief: as §3
[23] = species: Rattus norvegicus; test: Percent injected dose per gram kidney at 3h; type: functional; method in brief: as §3
[24] = species: Rattus norvegicus; test: Percent injected dose per gram Uterus at 6 hr; type: functional; method in brief: as §3
[25] = Uterus/blood distribution of compound was measured in immature female rats at 1 hr with unlabeled estradiol; type: functional; method in brief: as §4
[26] = Lung/blood distribution ratio was determined in immature female rats at 1 hr with unlabeled estradiol; type: functional; method in brief: as §2
[27] = species: Rattus norvegicus; test: Percent injected dose per gram spleen at 3h; type: functional; method in brief: as §1
[28] = Thyroid/blood distribution ratio was determined in immature female rats at 1 hr; type: functional; method in brief: as §1
[29] = Spleen/blood distribution ratio was determined in immature female rats at 1 hr with unlabeled estradiol; type: functional
[30] = Muscle/blood distribution ratio was determined in immature female rats at 1 hr; type: functional; method in brief: as §2
[31] = species: Rattus norvegicus; test: Percent injected dose per gram Ovaries at 3h; type: functional; method in brief: as §3
[32] = Tissue/blood distribution ratio was measured in immature female rats at 3h; type: functional; method in brief: as §1
[33] = Thyroid/blood distribution ratio was determined in immature female rats at 1 hr with unlabeled estradiol; type: functional; method in brief: as §4
[34] = Lung/blood distribution ratio was determined in immature female rats at 6 hr; type: functional; method in brief: as §3
[35] = species: Rattus norvegicus; test: Percent injected dose per gram thyroid at 3h; type: functional, Thyroid gland; method in brief: as §1
[36] = Uterus/blood distribution ratio was measured in immature female rats at 6 hr; type: functional; method in brief: as §1
[37] = species: Rattus norvegicus; test: Percent injected dose per gram spleen at 1 hr with unlabeled estradiol; type: functional; method in brief: as §4
[38] = Ovary/blood distribution ratio was determined in immature female rats at 1 hr; type: functional; method in brief: as §2
[39] = Lung/blood distribution ratio was determined in immature female rats at 1 hr; type: functional; method in brief: as §2
[40] = species: Rattus norvegicus; test: Percent injected dose per gram Uterus at 1 hr with unlabeled estradiol; type: functional; method in brief: as §2

**Q.** With `C[C@]12CC[C@@H]3c4ccc(O)cc4CC[C@H]3[C@@H]1C[C@@H](I)[C@@H]2O` as the compound, how does the Injected dose [1] read?
**A.** 0.75%

**Q.** What about the Ratio [2] of the same compound?
**A.** 0.46

**Q.** What about the Injected dose [3] of the same compound?
**A.** 4.17%

**Q.** And the Ratio [4]?
**A.** 3.95

**Q.** What about the Injected dose [5] of the same compound?
**A.** 0.08%

**Q.** And the Injected dose [6]?
**A.** 0.36%

**Q.** What about the Ratio [7] of the same compound?
**A.** 0.5

**Q.** And the Injected dose [8]?
**A.** 0.9%

**Q.** And the Injected dose [9]?
**A.** 1.96%

**Q.** What about the Ratio [10] of the same compound?
**A.** 1

**Q.** And the Ratio [11]?
**A.** 0.62

**Q.** What about the Ratio [12] of the same compound?
**A.** 0.25

**Q.** What about the Injected dose [13] of the same compound?
**A.** 1.76%

**Q.** And the Injected dose [14]?
**A.** 0.15%

**Q.** What about the Ratio [15] of the same compound?
**A.** 6.28

**Q.** And the Injected dose [16]?
**A.** 6.83%

**Q.** And the Ratio [17]?
**A.** 1.83

**Q.** And the Injected dose [18]?
**A.** 0.49%

**Q.** And the Injected dose [19]?
**A.** 1.22%

**Q.** What about the Injected dose [20] of the same compound?
**A.** 0.14%

**Q.** And the Ratio [21]?
**A.** 192.8

**Q.** And the Injected dose [22]?
**A.** 0.32%

**Q.** And the Injected dose [23]?
**A.** 0.94%

**Q.** What about the Injected dose [24] of the same compound?
**A.** 1.57%

**Q.** What about the Ratio [25] of the same compound?
**A.** 1.37

**Q.** What about the Ratio [26] of the same compound?
**A.** 1.08

**Q.** What about the Injected dose [27] of the same compound?
**A.** 0.18%

**Q.** And the Ratio [28]?
**A.** 30.8

**Q.** And the Ratio [29]?
**A.** 0.67

**Q.** And the Ratio [30]?
**A.** 0.42

**Q.** What about the Injected dose [31] of the same compound?
**A.** 1.75%

**Q.** And the Ratio [32]?
**A.** 1

**Q.** And the Ratio [33]?
**A.** 44.5

**Q.** What about the Ratio [34] of the same compound?
**A.** 0.93

**Q.** And the Injected dose [35]?
**A.** 190.9%

**Q.** What about the Ratio [36] of the same compound?
**A.** 9.14

**Q.** And the Injected dose [37]?
**A.** 0.79%

**Q.** What about the Ratio [38] of the same compound?
**A.** 3.02

**Q.** And the Ratio [39]?
**A.** 0.86

**Q.** What about the Injected dose [40] of the same compound?
**A.** 1.81%
